Measurements published in ChEMBL document CHEMBL1146170, “Facile synthesis of substituted thiophenes via Pd/C-mediated sonogashira coupling in water” (2006).

How the values were obtained:
Conditions in all cases: Homo sapiens
LoVo [1] = experiment: Growth inhibition of LoVo cells at 100 uM; values are per cent of control
HT-29 = experiment: Growth inhibition of HT29 cells at 100 uM; values are per cent of control
NCI-H460 = experiment: Growth inhibition of NCI-H460 cells at 100 uM; values are per cent of control
LoVo [2] = experiment: Growth inhibition of LoVo cells; assay type: functional
Procedure, shortened: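 LoVo human colon cancer cells were screened by the NCI standard anticancer protocol. Percentage cell growth was read after initial treatment at 100 µM. Follow-up testing used 10, 1.0, 0.1 and 0.01 µM. GI50 was the concentration giving 50% inhibition of cell growth.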

Structure (SMILES)	growth, % of control at 100 µM (LoVo [1]) [%]	growth, % of control at 100 µM (HT-29) [%]	growth, % of control at 100 µM (NCI-H460) [%]	GI50 (LoVo [2]) [µM]	CC50 (LoVo [2]; read-out: LC50 (the source's name)) [µM]
C(#Cc1cccs1)COc1ccccc1	47	63	88		
Cc1ccc(C#Cc2cccs2)cc1	83	83	68		
O=[N+]([O-])c1ccc(OCC#Cc2cccs2)cc1	26	44	48	47.5	100
CC(C)(O)C#Cc1cccs1	78	95	105		
CC(=O)Nc1ccsc1C#CC(C)(C)O	78	90	56		
